From PubChem
NLRP3 yeast inh – NALP3 inflammasome inhibitors in reconstituted yeast, primary screen, luminescence, uHTS | 330,000 compounds, 0.39% hits | inhibition, % at 10 µM | Yeast reconstituted NLRP3/ASC/caspase-1, beta-gal luminescence, 24 h;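 active = inhibition of 50% or more; inactive = inhibition below 50%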;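 also: plate controls were induced DMSO wells for no effect and uninduced yeast grown without galactose for full effect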
NALP1 yeast inh – NALP1 inflammasome inhibitors in reconstituted yeast, colorimetric, S. cerevisiae, triplicate retest; S. cerevisiae NALP1/ASC/caspase-1 growth, X-gal OD620, 72 h; inhibition, % at 10 µM; 280,000 compounds, 0.61% hits; in the data active = inhibition mostly above about 24%, no sharp cut-off; inactive = mostly below about 32%
Calb FLC – C. albicans growth inhibition with fluconazole, primary screen, CaCi-2 strain, Alamar Blue fluorescence; C. albicans CaCi-2 + fluconazole, 48 h; growth inhibition, % (no concentration beside the values); 300,000 compounds, 0.57% hits; AID 1979, 2009;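 active = growth inhibition above about 58% in most replicates, limit read from the data, passing the limit was not always enough; inconclusive = exactly half the replicates above a set limit; inactive = most replicates below a set limit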;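 also: all wells also contain fluconazole at 8 µg/ml as a sub-toxic cotreatment; 0% = median of DMSO wells and 100% = median of geldanamycin control wells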
Lmaj promast – Leishmania major promastigote growth inhibition, primary screen; Leishmania major promastigotes, resazurin fluorescence viability; inhibition, % at 10 µM; 200,000 compounds, 9% hits; in the data active = inhibition above about 50%;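 also: promastigotes grown with compound for 44 hours at 28 °C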
PolyA inh – polyadenylation inhibitors in yeast reporter cells, primary screen, luminescence, S. cerevisiae | S. cerevisiae SKY197-pL101 polyadenylation reporter, beta-gal luminescence; efflux-impaired pdr1/pdr3 knockout yeast; score 100 = 6 SD above DMSO | activity score, % at 12 µM | 300,000 compounds, 0.02% hits | AID 1875, 2009;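 active = lowest replicate activity score at least 50, where 100 means six control SD above control mean; inconclusive = lowest score under 50 but half or more replicates reach 50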;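 also: yeast exposed to compound for 9 h at 30 °C; higher score means more reporter readthrough which indicates perturbed polyadenylation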
T cruzi inh – inhibitors of intracellular T. cruzi growth, primary screen, luminescence, NIH3T3 host cells; T. cruzi beta-gal in NIH3T3, 90 h; inhibition, % (no concentration beside the values); 300,000 compounds, 1.4% hits; AID 1885, 2009;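 active = mean inhibition across valid replicates above about 55%, limit read from the data; inconclusive = mean below that limit but half or more replicates reach it; inactive = mean below it, under half of replicates reach it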;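 also: signal also drops with host cell toxicity which is not excluded here; 0% = plate median of DMSO wells and 100% = zero luminescence signal; higher percent means less beta-gal luminescence so fewer parasites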
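System: NIH/3T3 fibroblasts plus reporter T. cruzi. Medium: DMEM plus 2% FBS. Probe or stimulus: 5000 reporter trypomastigotes per well. Compound: single 50 nL compound addition per well in DMSO. Incubation: co-culture of at least 90 h after 3 h attachment. Detection: GalScreen β-gal luminescence, detergent lysis, 60 min. Evaluation: parasite load inhibition, %.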
The depositor's hits bear a star; u = inconclusive; x = no result shown. This excerpt belongs to a sample that is enriched for hits.

SMILES	NLRP3 yeast inh	NALP1 yeast inh	Calb FLC	Lmaj promast	PolyA inh	T cruzi inh
Cc1cc(C)c2[nH]c(=O)c(CN(Cc3nnnn3C3CCCC3)C3CCCCC3)cc2c1	x	-6.0	-1.0	28.9	3.3	4.5
COc1ccc(Cn2c(=O)cc(N)n(-c3ccccc3C)c2=O)cc1	5.4	-1.7	-2.7	x	7.7	14.3
Cc1cccc(C)c1OC1(c2ccccc2)OC(=O)c2ccccc21 (configuration not stated)	-9.3	23.2	21.9	98.3*	9.2	10.2
COCCn1cnc2c1c(=O)n(CC(=O)OCC(=O)NCCCc1ccccc1)c(=O)n2Cc1ccccc1	-13.5	10.6	-6.6	50.9*	0.3	-12.8
CCn1c(SCC(=O)Nc2ccc3c(c2)c2ccccc2n3CC)nnc1-c1ccco1	8.3	-61.6	1.1	71.8*	0.4	-21.1
CCOC(=O)c1cccc2c(=O)c(C(=O)c3ccc(Cl)cc3)c(C(=O)OC)[nH]c12	15.0	24.0	7.1	30.8	-14.8	0.3
C=C(C)C(=O)OCC(=O)NCc1ccccc1	7.6	-6.3	-12.6	-4.7	37.7	3.2
Cc1nn(C(C)C)c(C)c1CN1CCCC(CCC(=O)NCc2ccccc2F)C1 (configuration not stated)	5.1	14.2	-17.0	9.5	7.4	58.1*
COc1ccccc1C1CC(c2ccccc2)=NN1S(=O)(=O)c1ccccc1 (configuration not stated)	-42.3	9.0	11.9	x	-20.5	4.3
Cc1cc(C)c(NC(=O)/C(=C/c2ccccc2)c2ccccc2)c(C)c1	x	45.1	15.0	98.0*	-24.0	2.4
OCCN1CCOCCOc2ccccc2OCCOCC1	8.8	8.4	-0.2	x	11.3	-14.1
C=CCN1C(=O)C(CC(=O)Nc2ccc(OC)cc2)SC1=Nc1ccc(S(N)(=O)=O)cc1 (configuration not stated)	1.4	-10.9	7.9	-10.2	-0.5	7.4
COc1ccc(O[C@H]2C=C[C@@H](c3ccccc3)O[C@@H]2CO/N=C(\C)CCN2CCc3nc(-c4ccccc4)c(-c4ccccc4)cc3C2)cc1	11.6	32.5	17.8	7.1	21.5	42.3
O=C(Cc1ncc(C(F)(F)F)cc1Cl)NCCc1ccccc1	0.2	-13.4	-3.6	-10.1	-14.8	0.7
CC1=CCC[C@@H]2[C@@](C)(CC/C(C)=C/C(=O)O)[C@H](C)CC[C@@]12C	45.8	44.1*	6.9	-6.5	-7.0	-10.3
CN(C)CCn1c(=O)n(Cc2ccccc2)c(=O)c2c3c(sc21)CCCCC3	21.2	16.8	-3.5	x	8.7	59.3*
O=C(NCCc1ccccc1)C1CCCN1C(=O)Nc1cccc(Cl)c1 (configuration not stated)	19.9	-7.3	-9.0	x	15.2	-3.9
COc1cccc(Sc2nc(-c3ccccc3)ncc2S(C)(=O)=O)c1	-0.9	7.5	9.9	x	-19.7	-3.0
O=C(CCC1CCCN(Cc2cccc(Cl)c2)C1)NCc1ccccc1F (configuration not stated)	6.6	x	-3.8	x	4.7	61.4*
CCN(CC)S(=O)(=O)c1ccc(OC(C)C)c(NC(=O)c2c3c(nc4ccccc24)CCN(Cc2ccccc2)C3)c1	11.6	30.6	-5.6	58.4*	20.4	47.7
Oc1cccc2ccc[n+](CC(O)Cn3c4ccccc4c4ccccc43)c12 (configuration not stated)	12.7	8.9	3.6	90.7*	7.1	32.2
CCOC(=O)c1cnc(-c2ccc(C(F)(F)F)cn2)[nH]c1=O	12.1	15.0	15.6	x	3.0	-9.1
Cc1ccc(-n2c(C)cc(C3=NNC(=NC4CC4)SC3)c2C)cc1C	25.9	23.8	u	87.1*	11.9	17.0
COc1ccc(C2CC(=O)c3cnc(NC(=O)c4ccccc4OC)nc3C2)c(OC)c1 (configuration not stated)	27.5	-0.7	1.3	86.2*	-6.1	3.4
CCCCNC(C(=O)Nc1cccc(S(=O)(=O)N2CCOCC2)c1)c1ccccc1 (configuration not stated)	-2.8	-11.1	-6.2	12.6	5.9	18.1
SMILES	NLRP3 yeast inh	NALP1 yeast inh	Calb FLC	Lmaj promast	PolyA inh	T cruzi inh
CCOC(=O)c1c(-c2ccccc2)csc1NC(=O)c1ccc(S(=O)(=O)N2CCOCC2)cc1	-3.6	31.4	36.0	9.0	5.1	24.5
O=C1NCCN/C1=C\C(=O)c1ccc(Cl)cc1	16.3	39.3*	-20.9	x	27.1	1.0
C=CCN1C(=O)c2ccc(C(=O)N3CCN(S(=O)(=O)c4ccccc4Br)CC3)cc2C1=O	4.3	x	x	x	0.3	-1.0
CC(=O)Nc1nnc(CCS(=O)(=O)c2ccc(C)cc2)s1	-6.5	x	0.1	x	-11.7	-2.2
O=C(CCC1CCCC1)c1c(O)c2ccccc2oc1=O	35.2	40.0*	-4.1	-3.1	-14.2	-11.7
O=C1CN=C(Nc2ccccc2Cl)N1c1ccccc1	27.0	33.8*	-4.6	-2.8	5.6	-1.0
CCCOc1ncnc2c1[nH]c1ccc(C)cc12	38.5	-0.7	11.4	x	-6.2	-3.3
C[C@H](O)CC1=C[C@H](O)[C@@H](C)OC1=O	7.0	5.5	4.5	-10.5	2.0	-4.5
CCn1c(N2CCN(C(=O)C34CC5CC(CC(C5)C3)C4)CC2)nc2ccccc21	15.9	46.1	18.1	30.8	0.1	18.0
CN1CCN(C(=S)Nc2cc(S(=O)(=O)N3CCOCC3)ccc2Cl)CC1	0.0	15.2	-7.1	-3.8	5.1	-3.4
O=C(Cc1ccc(Cl)cc1)Oc1cccc2cccnc12	x	78.1*	x	97.3*	x	x
COc1cc(C(=O)OCCN2CCOCC2)ccc1O	21.1	8.9	-3.2	55.7*	16.2	-2.3
Cc1ccc(-c2nnc(Nc3ccccc3)c3ccccc23)cc1S(=O)(=O)NCC1CCCO1 (configuration not stated)	-11.7	6.4	60.8*	80.3*	2.6	24.8
O=C(CCCc1ccccc1)N1CCN(c2ccc([N+](=O)[O-])cc2)CC1	28.0	-12.2	-52.6	58.4*	-8.4	2.5
Cc1cc(NC(=O)CCCn2cnc([N+](=O)[O-])n2)no1	-3.3	-0.5	-8.0	1.6	-7.0	57.9*
CCCCN(CCCC)c1nc2ccccc2nc1C(C#N)C(=O)NCCCOC (configuration not stated)	13.2	21.3	-0.8	8.9	1.9	-2.5
COC(=O)C1=C(O)CSC1=Nc1ccc(C)cc1	21.3	31.3	4.7	57.6*	-7.3	-17.2
